According to paper PMC8367640 (Journal of Applied Glycoscience, 2021):

Tested on: BlAga3
Experiment: HPAEC-PAD of released products
Assay type: biochemical, Bifidobacterium longum subsp. longum
Conditions: 50 mM sodium acetate pH 6.0, 45 °C, 20 min
How it was run: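 His-tagged recombinant BlAga3, TALON-purified (50 mM imidazole fraction, desalted). Enzyme in 50 mM sodium acetate pH 6.0 at 45 °C for 20 min: 0.20 μg/mL with 0.1–10 mM α-D-Gal-(1→3)-L-Ara, or 0.79 μg/mL with 1.0–50 mM raffinose. Stopped with 5 % TCA; released sugars quantified by HPAEC-PAD (NaOH/sodium acetate gradient).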

Compound: OC[C@H]1O[C@H](OC[C@H]2O[C@H](O[C@]3(CO)O[C@H](CO)[C@@H](O)[C@@H]3O)[C@H](O)[C@@H](O)[C@@H]2O)[C@H](O)[C@@H](O)[C@H]1O [Raffinose]
- Km (1.0-50 mM substrate): 29.5 ± 1 mM

Compound: OC[C@H]1O[C@H](O[C@H]2[C@@H](O)COC(O)[C@@H]2O)[C@H](O)[C@@H](O)[C@H]1O (stereo partly drawn) [GA, α-D-Gal-(1→3)-L-Ara]
- Km (0.1–10 mM substrate): 0.774 ± 0.014 mM
